Values after ≈ are worked out from the molar mass of the structure shown.

Data set [1] concerns the target T1, Organic anion transporter 3 (Homo sapiens, UniProt Q8TCC7).
T1 sequence (Q8TCC7 whole entry): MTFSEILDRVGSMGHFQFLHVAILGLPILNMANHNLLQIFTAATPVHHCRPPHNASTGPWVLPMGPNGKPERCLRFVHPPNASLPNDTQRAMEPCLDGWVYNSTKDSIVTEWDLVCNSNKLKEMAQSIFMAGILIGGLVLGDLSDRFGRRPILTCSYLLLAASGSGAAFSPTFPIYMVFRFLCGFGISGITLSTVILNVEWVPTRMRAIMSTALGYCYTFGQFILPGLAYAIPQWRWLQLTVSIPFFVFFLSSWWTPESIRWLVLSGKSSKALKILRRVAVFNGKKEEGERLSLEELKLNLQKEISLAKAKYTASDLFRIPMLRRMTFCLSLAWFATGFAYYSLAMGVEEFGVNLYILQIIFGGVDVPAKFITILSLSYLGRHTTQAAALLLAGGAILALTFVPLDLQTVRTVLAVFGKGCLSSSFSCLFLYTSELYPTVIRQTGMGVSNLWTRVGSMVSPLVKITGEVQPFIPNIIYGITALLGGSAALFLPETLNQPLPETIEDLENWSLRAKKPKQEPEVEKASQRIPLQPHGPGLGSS
Kind of data set: Inhibition of human OAT3 expressed in HEK293 cells assessed as 6-CF uptake after 5 mins by fluorescence assay. Format: cell-based. The settings on record: for inhibition (INH): human, hek293, 5 min. The gist of the method: (§1)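 Stably transfected HEK293 cells (human OAT1, OAT3, OCT1, OCT2, OATP1B3, OATP2B1) and mock cells were assayed 16 h after seeding in HEPES uptake buffer, pH 7.2, with fluorescent probe ± compound. Incubation was 5 min for OAT1/3 and OATPs, and 10 min for OCT1/2. Reference inhibitors were probenecid (OATs), quinine (OCTs) and rifampicin (OATPs). Uptake was stopped with ice-cold PBS and cells were lysed in Tris/Triton. Fluorescence was normalised to BCA protein; triplicates, repeated 2–3 times.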

A short description of data set [2]: Toxicity in ip dosed DBA/2 mouse assessed as reduction in 15% body weight administered as daily dose for 3 days. Format: organism-based. The settings on record: in vivo. The gist of the method: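 Adult male DBA/2 mice were dosed i.p. at 10 mL kg−1, with 5 per group. Controls (n = 8) received saline. MTD was the dose allowing 15% median body-weight loss with no toxic deaths or marked change in general signs within 3 days.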

Data set [3] is described as follows: Cytotoxicity against HEK293FT cells expressing GLUT1 assessed as reduction in cell viability up to 20 uM. The data set is classed as cell-based. The settings on record: human.
For data set [4], the system named is HT-29. Kind of data set: Cytotoxicity against human HT-29 cells assessed as reduction in cell viability after 72 hrs by MTT assay. Format: functional, cell-based. The settings on record: HT-29, 72 h. In short, it runs like this:
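HT29 cells were cultured in RPMI-1640 with glutamine and 10% FBS, seeded at 2000–7500 cells/well, and exposed for 72 h to drug in DMSO (final DMSO <0.1%). MTT was added at 0.83 mg mL−1 final and incubated overnight, then cells were lysed in SDS/HCl and read at 570 nm. Survival was expressed as percent of drug-free control; five replicate wells.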

Data set [5] has as its system HEK293. In words: Toxicity in HEK293 cells assessed as effect on total protein up to 200 uM after 10 mins. Format: cell-based. The following applies: human, hek293, 10 min. The gist of the method: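 HEK293-mock cells were exposed to 100 or 200 μM for 10 min, and total cellular protein was then measured.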
The test system of data set [6] is HEK293. In words: Cytotoxicity against HEK293 cells assessed as reduction in cell viability up to 200 uM after 10 mins by MTT assay. Format: cell-based. The settings on record: human, hek293, 10 min. In short, it runs like this: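 HEK293-mock cells were exposed to 100 or 200 μM for 10 min. MTT was added at 0.83 mg mL−1 final and incubated overnight. Cells were lysed in 15% SDS/0.015 M HCl and absorbance was read at 570 nm. Viability is given as % of drug-free controls.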

The target of data set [7] is T2, Solute carrier family 22 member 1 (Homo sapiens, UniProt O15245).
T2 sequence (O15245 whole entry): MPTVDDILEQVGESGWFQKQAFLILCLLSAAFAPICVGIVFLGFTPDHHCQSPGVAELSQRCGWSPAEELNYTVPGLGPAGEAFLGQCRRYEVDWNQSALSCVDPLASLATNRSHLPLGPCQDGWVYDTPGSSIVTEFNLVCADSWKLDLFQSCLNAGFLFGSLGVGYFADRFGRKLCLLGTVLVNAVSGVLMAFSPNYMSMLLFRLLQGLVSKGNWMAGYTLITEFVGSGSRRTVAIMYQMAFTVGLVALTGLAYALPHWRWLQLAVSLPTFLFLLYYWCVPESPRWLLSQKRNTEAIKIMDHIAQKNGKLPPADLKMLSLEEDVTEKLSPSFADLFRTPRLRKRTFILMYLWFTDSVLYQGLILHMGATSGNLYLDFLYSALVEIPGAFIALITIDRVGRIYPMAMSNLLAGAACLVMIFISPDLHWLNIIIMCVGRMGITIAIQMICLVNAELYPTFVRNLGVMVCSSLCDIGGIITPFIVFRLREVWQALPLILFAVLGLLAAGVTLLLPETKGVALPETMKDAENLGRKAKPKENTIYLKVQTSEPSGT
In words: Substrate activity at human OCT1 expressed in HEK293 cells assessed as compound uptake by HPLC-UV method. The data set is classed as ADME, cell-based.

The nature of data set [8]: Aqueous solubility of the compound after 1 hrs by HPLC-UV method. Format: physicochemical. The settings on record: deionized water. The gist of the method: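 Shaken in tubes at 25 °C for 1 h, protected from light, then filtered through 0.2 μm filters; filtrate diluted in deionized water and quantified by reversed-phase HPLC-UV (C18 column, room temperature, methanol/water 70:30 v/v, 1.0 mL min−1).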

In data set [9] the target is T3, Solute carrier organic anion transporter family member 1B3 (Homo sapiens, UniProt Q9NPD5).
T3 sequence (Q9NPD5 whole entry): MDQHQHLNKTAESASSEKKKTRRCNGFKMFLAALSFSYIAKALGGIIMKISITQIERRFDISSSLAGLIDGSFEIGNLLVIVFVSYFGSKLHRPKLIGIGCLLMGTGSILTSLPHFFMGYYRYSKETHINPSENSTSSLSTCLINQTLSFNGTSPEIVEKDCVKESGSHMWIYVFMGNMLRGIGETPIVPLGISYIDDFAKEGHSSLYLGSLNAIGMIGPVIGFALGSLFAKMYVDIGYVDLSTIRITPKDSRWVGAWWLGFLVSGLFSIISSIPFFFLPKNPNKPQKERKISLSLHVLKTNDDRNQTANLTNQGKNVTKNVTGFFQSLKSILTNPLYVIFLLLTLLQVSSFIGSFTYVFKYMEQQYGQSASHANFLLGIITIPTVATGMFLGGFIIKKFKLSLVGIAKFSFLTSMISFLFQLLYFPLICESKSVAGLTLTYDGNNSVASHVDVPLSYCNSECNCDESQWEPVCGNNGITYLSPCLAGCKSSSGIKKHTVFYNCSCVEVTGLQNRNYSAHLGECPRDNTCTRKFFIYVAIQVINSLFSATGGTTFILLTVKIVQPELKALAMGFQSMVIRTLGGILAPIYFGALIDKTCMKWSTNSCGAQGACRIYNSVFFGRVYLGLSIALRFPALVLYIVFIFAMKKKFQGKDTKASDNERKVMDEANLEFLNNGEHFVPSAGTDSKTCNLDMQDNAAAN
In words: Inhibition of human OATP1B3 expressed in HEK293 cells assessed as FMTX uptake after 5 mins by fluorescence assay. The data set is classed as cell-based. The settings on record: for inhibition (INH): human, hek293, 5 min. In short, it runs like this:
as §1

On to `COc1ccc(/C=C\c2cc(OC)c(OC)c(OC)c2)cc1O` [COMBRETASTATIN A4], for which the IC50 is 16.4 µM in data set [1], 0.72 µM in [4] and 195 µM in data set [9]. Further, the “inhibition (INH)” value in data set [1] and in data set [9] was “Dose-dependent effect” throughout. For the same molecule, the MTD at 72 h in data set [2] was found to be 25 mg/kg. The Activity entry in [3] is reported as “Toxic”; in [5], “Non-Toxic”; in data set [6], “Non-Toxic”. In addition, the Drug uptake entry in data set [7] is recorded as “Active”. This molecule displayed a solubility at 1 h in data set [8] of 3 µg/mL (≈ 9.48 µM).

Turning to `COc1ccc(/C=C\c2cc(OC)c(OC)c(OC)c2)cc1O[C@@H]1O[C@H](CO)[C@@H](O)[C@H](O)[C@H]1O`, the IC50 is more than 200 µM in data set [1], 6.91 µM in [4] and more than 200 µM in data set [9]. Moreover, the “inhibition (INH)” value in data set [1] and in data set [9] was “Dose-dependent effect” each time. Further, in [2], the MTD at 72 h is 400 mg/kg. Moreover, the figures for the Activity result in data set [3], in data set [5] and in [6] were “Toxic”, “Non-Toxic” and “Non-Toxic”, respectively. In addition, the Drug uptake result in data set [7] was “Not Active”. In data set [8], the solubility at 1 h amounted to 1830 µg/mL (≈ 3820 µM).

For the origin of these results see ChEMBL document CHEMBL4257448, “Deciphering the origins of molecular toxicity of combretastatin A4 and its glycoconjugates: interactions with major drug transporters and their safety profiles in vitro and in vivo” (Medchemcomm, 2017).
